ChEMBL document CHEMBL1144889 (J Med Chem, 2003)

Assays:
Glucocorticoid receptor [1] = target: T1, Glucocorticoid receptor (Homo sapiens, UniProt P04150); test: Transcriptional repression in HepG2 cells expressing human glucocorticoid receptor; format: functional, cell-based
T1 sequence (P04150 whole entry): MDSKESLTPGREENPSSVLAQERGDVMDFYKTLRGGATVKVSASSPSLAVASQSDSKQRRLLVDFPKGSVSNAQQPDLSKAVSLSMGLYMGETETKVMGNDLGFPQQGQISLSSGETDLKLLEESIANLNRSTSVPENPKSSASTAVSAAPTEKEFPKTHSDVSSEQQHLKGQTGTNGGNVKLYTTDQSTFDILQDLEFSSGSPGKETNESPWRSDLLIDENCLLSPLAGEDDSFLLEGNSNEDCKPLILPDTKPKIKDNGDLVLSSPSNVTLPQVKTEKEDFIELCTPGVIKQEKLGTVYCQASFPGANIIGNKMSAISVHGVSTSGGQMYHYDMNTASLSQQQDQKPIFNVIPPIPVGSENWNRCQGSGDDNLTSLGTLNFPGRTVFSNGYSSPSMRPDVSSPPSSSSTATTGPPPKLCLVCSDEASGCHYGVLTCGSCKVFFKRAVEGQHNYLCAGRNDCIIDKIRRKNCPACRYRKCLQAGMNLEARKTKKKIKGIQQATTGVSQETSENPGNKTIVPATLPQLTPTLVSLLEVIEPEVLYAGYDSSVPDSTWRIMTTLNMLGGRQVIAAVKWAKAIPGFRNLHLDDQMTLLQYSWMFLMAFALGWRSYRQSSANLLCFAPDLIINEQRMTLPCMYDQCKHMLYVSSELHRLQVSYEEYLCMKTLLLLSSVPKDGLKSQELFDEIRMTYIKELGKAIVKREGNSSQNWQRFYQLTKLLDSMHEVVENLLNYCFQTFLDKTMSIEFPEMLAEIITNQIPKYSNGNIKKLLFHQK

Progesterone receptor = target: T2, Progesterone receptor (Homo sapiens, UniProt P06401); test: Displacement of [3H]progesterone from human Progesterone receptor A
T2 sequence (P06401 whole entry): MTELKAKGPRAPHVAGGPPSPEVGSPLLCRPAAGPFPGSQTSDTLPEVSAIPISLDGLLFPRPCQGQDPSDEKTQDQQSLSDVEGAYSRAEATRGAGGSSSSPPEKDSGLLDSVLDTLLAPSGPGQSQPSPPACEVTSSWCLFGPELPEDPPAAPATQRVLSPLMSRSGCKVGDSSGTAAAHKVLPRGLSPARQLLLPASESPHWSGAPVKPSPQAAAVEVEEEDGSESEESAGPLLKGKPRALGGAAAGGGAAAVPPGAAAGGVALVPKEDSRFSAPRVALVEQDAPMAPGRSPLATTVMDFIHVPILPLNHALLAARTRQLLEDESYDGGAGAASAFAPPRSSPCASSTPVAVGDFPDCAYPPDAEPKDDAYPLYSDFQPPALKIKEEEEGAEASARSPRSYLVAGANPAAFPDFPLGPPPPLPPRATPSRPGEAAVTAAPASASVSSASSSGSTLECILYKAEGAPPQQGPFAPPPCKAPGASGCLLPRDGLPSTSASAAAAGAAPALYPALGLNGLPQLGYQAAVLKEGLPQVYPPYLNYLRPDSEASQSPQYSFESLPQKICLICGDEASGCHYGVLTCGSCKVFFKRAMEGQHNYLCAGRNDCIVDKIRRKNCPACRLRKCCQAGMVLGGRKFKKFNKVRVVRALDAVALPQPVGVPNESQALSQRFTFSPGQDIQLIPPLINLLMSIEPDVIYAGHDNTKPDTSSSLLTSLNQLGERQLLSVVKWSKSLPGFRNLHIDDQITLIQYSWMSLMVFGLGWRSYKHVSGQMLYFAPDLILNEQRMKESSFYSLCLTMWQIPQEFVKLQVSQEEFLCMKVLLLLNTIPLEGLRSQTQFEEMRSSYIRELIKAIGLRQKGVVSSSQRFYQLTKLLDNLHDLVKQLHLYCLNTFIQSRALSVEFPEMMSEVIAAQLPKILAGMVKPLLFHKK

Glucocorticoid receptor [2] = target: T1, Glucocorticoid receptor; test: Binding affinity towards human glucocorticoid receptor (GR) was determined using [3H]dexamethasone as radioligand in […] cells; format: cell-based
[3] = target: T3, Glucocorticoid receptor (Homo sapiens) (UniProt P04150); test: Transcriptional activation in CV-1 cells expressing human glucocorticoid receptor compared to Dexamethasone; format: functional, cell-based
T3 sequence (whole entry): T1 sequence (P04150 whole entry)
Method in brief: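 GRE activation co-transfection in CV-1 cells: hGR receptor plasmid plus a luciferase reporter driven by part of the MMTV promoter (four GRE sites, no known AP-1 or NFκB affinity). Full seven-point, half-log concentration-response curves run in triplicate. EC50 is the concentration at half-maximal response; efficacy is given as % of the dexamethasone maximal response.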

[4] = Binding affinity towards estradiol receptor (Estrogen receptor); design: species or system Homo sapiens
Method in brief: (§1)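 Competition radioligand binding; tracers [3H]aldosterone (MR) and [3H]estradiol (ER). Bound ligand collected on hydroxyapatite, washed with ice-cold buffer, counted by scintillation. IC50 obtained from Hill analysis of binding curves, Ki from Cheng-Prusoff. Mean of two experiments in triplicate, single triplicate run, or ≥3 experiments in triplicate.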

[5] = Binding affinity towards aldosterone receptor (Mineralocorticoid receptor); design: species or system Homo sapiens; method in brief: as §1
Rattus norvegicus = test: Reduction in carrageenan induced paw edema in rat after oral dose; format: functional
Method in brief: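 Sprague-Dawley rats dosed orally, then given carrageenan into the hind paw. Edema read at 3 h as the increase in paw volume. ED50 dose calculated from dose-dependent inhibition of edema.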

Androgen receptor = target: T4, Androgen receptor (Homo sapiens, UniProt P10275); test: Binding affinity towards testosterone receptor
T4 sequence (P10275 whole entry): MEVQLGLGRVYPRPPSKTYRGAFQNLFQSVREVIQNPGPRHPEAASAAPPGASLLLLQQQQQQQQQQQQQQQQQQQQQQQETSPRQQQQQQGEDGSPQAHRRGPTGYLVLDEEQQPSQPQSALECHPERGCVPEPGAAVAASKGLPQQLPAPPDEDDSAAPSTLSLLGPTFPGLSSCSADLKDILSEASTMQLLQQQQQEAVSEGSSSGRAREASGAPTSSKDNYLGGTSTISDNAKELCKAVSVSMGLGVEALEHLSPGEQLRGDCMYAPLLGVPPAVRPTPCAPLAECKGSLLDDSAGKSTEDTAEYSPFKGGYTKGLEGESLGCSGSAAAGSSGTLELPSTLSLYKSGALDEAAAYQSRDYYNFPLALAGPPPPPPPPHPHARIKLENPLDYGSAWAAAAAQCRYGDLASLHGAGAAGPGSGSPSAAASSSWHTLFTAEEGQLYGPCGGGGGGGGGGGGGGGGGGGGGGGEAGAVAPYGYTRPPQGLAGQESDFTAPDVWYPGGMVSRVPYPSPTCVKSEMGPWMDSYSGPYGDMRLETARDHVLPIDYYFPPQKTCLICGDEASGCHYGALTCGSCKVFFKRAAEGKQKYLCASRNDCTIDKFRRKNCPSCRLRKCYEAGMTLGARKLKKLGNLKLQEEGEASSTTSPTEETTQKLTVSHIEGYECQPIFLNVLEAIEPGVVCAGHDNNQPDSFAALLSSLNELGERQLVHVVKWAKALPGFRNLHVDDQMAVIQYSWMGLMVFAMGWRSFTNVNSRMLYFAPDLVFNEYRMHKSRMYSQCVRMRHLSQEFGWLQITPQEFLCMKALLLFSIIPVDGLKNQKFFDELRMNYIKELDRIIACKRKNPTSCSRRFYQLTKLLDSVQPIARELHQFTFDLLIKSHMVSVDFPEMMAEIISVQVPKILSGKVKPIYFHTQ

Glucocorticoid receptor [6] = target: T1, Glucocorticoid receptor; test: Transcriptional activation in CV-1 cells expressing human glucocorticoid receptor; format: functional, cell-based
Method in brief: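 Cotransfection of an hGR receptor plasmid with a luciferase reporter driven by the MMTV promoter (four GREs) in CV-1 cells. Seven-point half-log concentration-response curves. EC50 taken as half-maximal response. Efficacy expressed as % of the dexamethasone maximum. Mean of two experiments in triplicate, single triplicate run, or ≥3 experiments in triplicate.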

Compound | EC50 (Glucocorticoid receptor [1]) [nM] | Ki (Progesterone receptor) [nM] | Ki (Glucocorticoid receptor [2]) [nM] | Efficacy [3] [%] | Ki [4] [nM] | Ki [5] [nM] | Ki (Androgen receptor) [nM] | EC50 (Glucocorticoid receptor [6]) [nM] | ED50 (Rattus norvegicus) [mg/kg]
C=CCC1Oc2c(C=C)ccc(OC)c2-c2ccc3c(c21)C(C)=CC(C)(C)N3 (stereo unspecified) | 156 | 450 | 34 | – | – | – | – | – | –
C=CCC1Oc2ccc(Cl)c(OC)c2-c2ccc3c(c21)C(C)=CC(C)(C)N3 (stereo unspecified) | 94 | 29 | 5.42 | – | – | – | – | – | –
C=CCC1Oc2cccc(SC)c2-c2ccc3c(c21)C(C)=CC(C)(C)N3 (stereo unspecified) | 18 | – | – | 60 | > 1000 | 93.8 | 2460 | 123 | –
C=CCC1Oc2cccc(CO)c2-c2ccc3c(c21)C(C)=CC(C)(C)N3 (stereo unspecified) | 19 | – | 2.3 | 69 | > 1000 | 292 | 1320 | 61 | –
C[C@]12C=CC(=O)C=C1CCC1[C@@H]2[C@@H](O)C[C@@]2(C)[C@H]1CC[C@]2(O)C(=O)CO (single isomer, unassigned) [PREDNISOLONE] | – | – | – | – | > 1000 | 37 | – | – | –
C=CCC1Oc2ccc(OC)c(OC)c2-c2ccc3c(c21)C(C)=CC(C)(C)N3 (stereo unspecified) | 120 | – | – | – | – | – | – | – | –
C=CCC1Oc2c(Br)cc(O)c(Cl)c2-c2ccc3c(c21)C(C)=CC(C)(C)N3 (stereo unspecified) | – | 22 | – | – | – | – | – | – | –
C=CCC1Oc2ccccc2-c2ccc3c(c21)C(C)=CC(C)(C)N3 (stereo unspecified) | 350 | – | 33.8 | 2 | > 1000 | > 5000 | > 5000 | > 300 | –
C=CCC1Oc2cccc(C=C)c2-c2ccc3c(c21)C(C)=CC(C)(C)N3 (stereo unspecified) | 12 | 435 | 4.4 | 50 | > 1000 | 57 | 239 | 17 | –
C=CCC1Oc2ccc(C(=O)OC)c(OC)c2-c2ccc3c(c21)C(C)=CC(C)(C)N3 (stereo unspecified) | 100 | – | – | – | – | – | – | – | –
C=CCC1Oc2c(C)ccc(OC)c2-c2ccc3c(c21)C(C)=CC(C)(C)N3 (stereo unspecified) | 81 | > 5000 | – | – | – | – | – | – | –
C=CCC1Oc2cccc(O)c2-c2ccc3c(c21)C(C)=CC(C)(C)N3 (stereo unspecified) | 250 | – | 27.6 | 29 | > 1000 | 1370 | 2060 | 550 | –
C#CCOc1cccc2c1-c1ccc3c(c1C(CC=C)O2)C(C)=CC(C)(C)N3 (stereo unspecified) | 270 | – | 4.2 | 9 | – | – | – | > 300 | –
C=CCC1Oc2ccc(O)c(Cl)c2-c2ccc3c(c21)C(C)=CC(C)(C)N3 (stereo unspecified) | 5 | – | – | – | – | – | – | – | 15
C#Cc1cccc2c1-c1ccc3c(c1C(CC=C)O2)C(C)=CC(C)(C)N3 (stereo unspecified) | 59 | 2400 | 6.9 | 92 | > 1000 | 350 | 650 | 130 | –
C#CCOc1ccc2c(c1OC)-c1ccc3c(c1C(CC=C)O2)C(C)=CC(C)(C)N3 (stereo unspecified) | 160 | – | – | – | – | – | – | – | –
C=CCC1Oc2ccc(OCC#N)c(OC)c2-c2ccc3c(c21)C(C)=CC(C)(C)N3 (stereo unspecified) | 130 | 3080 | 51 | – | – | – | – | – | –
C=CCC1Oc2cccc(Cl)c2-c2ccc3c(c21)C(C)=CC(C)(C)N3 (stereo unspecified) | 45 | – | – | – | – | – | – | – | –
C=CCC1Oc2ccc(O)c(OC)c2-c2ccc3c(c21)C(C)=CC(C)(C)N3 (stereo unspecified) | 14 | 150 | – | – | – | – | – | – | 16

The next lines start with results.

EC50 (Glucocorticoid receptor [1]) [nM] | Ki (Progesterone receptor) [nM] | Ki (Glucocorticoid receptor [2]) [nM] | Efficacy [3] [%] | Ki [4] [nM] | Ki [5] [nM] | Ki (Androgen receptor) [nM] | EC50 (Glucocorticoid receptor [6]) [nM] | Compound | ED50 (Rattus norvegicus) [mg/kg]
– | – | – | 68 | > 1000 | 46 | 1230 | – | C=CCC1Oc2cccc(OC)c2-c2ccc3c(c21)C(C)=CC(C)(C)N3 (stereo unspecified) [AL-43] | 15
18 | 349 | 2.2 | 70 | > 1000 | 35.8 | 96.3 | 35 | C=CCC1Oc2cccc(OC(F)F)c2-c2ccc3c(c21)C(C)=CC(C)(C)N3 (stereo unspecified) | 21
82 | 34 | – | – | – | – | – | – | C=CCC1Oc2ccc(Br)c(OC)c2-c2ccc3c(c21)C(C)=CC(C)(C)N3 (stereo unspecified) | –
140 | – | – | – | – | – | – | – | C=CCOc1ccc2c(c1OC)-c1ccc3c(c1C(CC=C)O2)C(C)=CC(C)(C)N3 (stereo unspecified) | –
53 | 100 | 6.6 | – | – | – | – | – | C=CCC1Oc2ccc(CO)c(OC)c2-c2ccc3c(c21)C(C)=CC(C)(C)N3 (stereo unspecified) | –
59 | > 5000 | – | – | – | – | – | – | C=CCC1Oc2c(Br)ccc(OC)c2-c2ccc3c(c21)C(C)=CC(C)(C)N3 (stereo unspecified) | –
60 | – | – | 87 | > 1000 | > 5000 | > 5000 | 195 | C=CCC1Oc2cccc(C#N)c2-c2ccc3c(c21)C(C)=CC(C)(C)N3 (stereo unspecified) | –
19 | 2920 | 7 | 60 | > 1000 | 251 | 2590 | 32 | C=CCC1Oc2cccc(NC)c2-c2ccc3c(c21)C(C)=CC(C)(C)N3 (stereo unspecified) | –
